Laboratory results taken from ChEMBL document CHEMBL3259656, “Discovery of AZD3199, An Inhaled Ultralong Acting β2 Receptor Agonist with Rapid Onset of Action” (ACS Med Chem Lett, 2014).
Activity calls are given as the source filed them. The rule behind the calls is not given here.

What was measured:
[1] = target: Beta-2 adrenergic receptor (Homo sapiens, UniProt P07550); assay: Agonist activity at human beta-2 adrenergic receptor expressed in human H292 cells assessed as accumulation of intracellular cAMP after 1 hr by AlphaScreen assay; format: functional, cell-based
[2] = tested on: Cavia porcellus; assay: Bronchoprotective activity in guinea pig assessed as inhibition of histamine-induced bronchoconstriction at ED80 administered intratracheally after 4 to 24 hrs relative to control; format: functional, organism-based
How it was run: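 Guinea pigs received a single intratracheal dose of agonist. Histamine-induced bronchoconstriction was measured at several time points after dosing, up to 24 h. Bronchoprotection was expressed as inhibition relative to control animals.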

[3] = tested on: Cavia porcellus; assay: Toxicity in iv dosed guinea pig assessed as change in plasma potassium level up to 60 mins; format: organism-based; settings: in vivo, 1 h
[4] = tested on: Cavia porcellus; assay: Bronchoprotective activity in guinea pig assessed as inhibition of histamine-induced bronchoconstriction administered intratracheally after 2 hrs; format: functional; settings: inhaled or nasal
[5] = target: Beta-2 adrenergic receptor (Mus musculus) (UniProt P18762); assay: Intrinsic activity at mouse recombinant beta-2 adrenergic receptor
[6] = target: T1, Alpha-1D adrenergic receptor (Homo sapiens) (UniProt P25100); assay: Agonist activity at human recombinant alpha-1D adrenergic receptor expressed in HEK cells assessed as intracellular calcium response; settings: HEK293
T1 sequence (whole entry): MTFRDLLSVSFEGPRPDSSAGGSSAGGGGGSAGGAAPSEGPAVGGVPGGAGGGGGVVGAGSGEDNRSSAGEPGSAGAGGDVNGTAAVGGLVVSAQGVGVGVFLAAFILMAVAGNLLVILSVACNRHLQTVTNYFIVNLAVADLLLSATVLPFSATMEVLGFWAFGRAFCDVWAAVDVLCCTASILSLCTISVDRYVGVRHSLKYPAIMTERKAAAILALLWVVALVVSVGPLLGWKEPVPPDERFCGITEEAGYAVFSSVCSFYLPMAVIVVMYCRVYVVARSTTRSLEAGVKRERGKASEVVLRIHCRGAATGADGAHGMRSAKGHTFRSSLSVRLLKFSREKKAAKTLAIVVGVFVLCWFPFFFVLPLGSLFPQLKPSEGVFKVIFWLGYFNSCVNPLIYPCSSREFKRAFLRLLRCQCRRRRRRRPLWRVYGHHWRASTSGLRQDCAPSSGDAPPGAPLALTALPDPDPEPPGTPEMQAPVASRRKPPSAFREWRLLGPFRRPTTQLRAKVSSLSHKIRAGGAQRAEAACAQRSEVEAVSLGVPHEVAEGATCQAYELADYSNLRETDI

[7] = organism: Oryctolagus cuniculus; assay: Agonist activity at rabbit recombinant beta-2 adrenergic receptor assessed as cAMP accumulation by cell-based assay
[8] = Apparent volume of distribution in iv dosed rat; format: ADME, organism-based; settings: in vivo, read-out: Vz
[9] = Terminal half life in iv dosed dog; format: ADME, organism-based, Canis lupus familiaris; settings: in vivo, read-out: beta t1/2 (converted)
[10] = tested on: Cavia porcellus; assay: Bronchoprotective activity in guinea pig assessed as inhibition of histamine-induced bronchoconstriction at ED80 administered intratracheally after 24 hrs relative to control; format: functional
How it was run: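 Guinea pigs received a single intratracheal dose, set from a dose–response in the same histamine-induced bronchoconstriction model. Histamine challenge was given at several times after dosing, and inhibition of bronchoconstriction was measured. Bronchoprotection at 24 h was expressed relative to control animals.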

[11] = Apparent volume of distribution in iv dosed guinea pig; format: ADME, organism-based, Cavia porcellus; settings: in vivo, read-out: Vz
[12] = organism: Oryctolagus cuniculus; assay: Intrinsic activity at rabbit recombinant beta-2 adrenergic receptor
[13] = Apparent volume of distribution in iv dosed dog; format: ADME, organism-based, Canis lupus familiaris; settings: in vivo, read-out: Vz
[14] = target: Beta-2 adrenergic receptor (Rattus norvegicus) (UniProt P10608); assay: Agonist activity at beta-2 adrenergic receptor in rat C6 cells assessed as cAMP accumulation; format: functional, cell-based
[15] = Terminal half life in iv dosed rat; format: ADME, organism-based; settings: in vivo, read-out: beta t1/2 (converted)
[16] = Oral bioavailability in rat; format: ADME, organism-based; settings: in vivo
[17] = target: Beta-2 adrenergic receptor (Canis lupus familiaris) (UniProt P54833); assay: Intrinsic activity at dog recombinant beta-2 adrenergic receptor
[18] = target: Beta-2 adrenergic receptor (Rattus norvegicus) (UniProt P10608); assay: Intrinsic activity at beta-2 adrenergic receptor in rat C6 cells; format: cell-based
[19] = Terminal half life in iv dosed guinea pig; format: ADME, organism-based, Cavia porcellus; settings: in vivo, read-out: beta t1/2 (converted)
[20] = target: Beta-2 adrenergic receptor (Canis lupus familiaris) (UniProt P54833); assay: Agonist activity at dog recombinant beta-2 adrenergic receptor assessed as cAMP accumulation by cell-based assay; format: functional
[21] = Oral bioavailability in dog; format: ADME, organism-based, Canis lupus familiaris; settings: in vivo
[22] = Intrinsic clearance in rat measured per million cells; format: ADME
[23] = target: Beta-2 adrenergic receptor (Mus musculus) (UniProt P18762); assay: Agonist activity at mouse recombinant beta-2 adrenergic receptor assessed as cAMP accumulation by cell-based assay; format: functional
[24] = tested on: Cavia porcellus; assay: Bronchoprotective activity in guinea pig assessed as inhibition of histamine-induced bronchoconstriction administered intratracheally after 2 hrs in presence of propanolol; format: functional, organism-based
How it was run: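 In the guinea pig histamine-induced bronchoconstriction model, propranolol was given at 1 mg/kg i.v. to check that the bronchoprotection was mediated through β2 receptors.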

[25] = target: T2, D(2) dopamine receptor (Homo sapiens, UniProt P14416); assay: Partial agonist activity at human recombinant dopamine D2S receptor expressed in HEK cells by GTPgammaS binding assay; format: functional, cell-based; settings: HEK293
[26] = target: Beta-2 adrenergic receptor (Cavia porcellus) (UniProt Q8K4Z4); settings: Trachea
[27] = target: T2, D(2) dopamine receptor; assay: Agonist activity at human recombinant dopamine D2S receptor expressed in HEK cells by GTPgammaS binding assay; format: functional, HEK293

Chain of Beta-2 adrenergic receptor (P07550 whole entry): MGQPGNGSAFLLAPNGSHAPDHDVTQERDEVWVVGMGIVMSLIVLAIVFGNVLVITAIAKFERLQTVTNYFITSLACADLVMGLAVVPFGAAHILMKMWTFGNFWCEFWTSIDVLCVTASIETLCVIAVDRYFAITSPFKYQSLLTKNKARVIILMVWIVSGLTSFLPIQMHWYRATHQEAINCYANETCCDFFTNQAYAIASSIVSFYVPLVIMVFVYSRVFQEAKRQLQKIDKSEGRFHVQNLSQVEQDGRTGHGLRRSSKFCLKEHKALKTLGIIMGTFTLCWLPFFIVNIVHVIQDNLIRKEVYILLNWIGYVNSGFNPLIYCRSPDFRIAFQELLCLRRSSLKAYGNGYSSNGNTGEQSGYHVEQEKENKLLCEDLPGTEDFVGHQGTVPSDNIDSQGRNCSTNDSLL
Chain of Beta-2 adrenergic receptor (Canis lupus familiaris) (P54833 whole entry, looked up): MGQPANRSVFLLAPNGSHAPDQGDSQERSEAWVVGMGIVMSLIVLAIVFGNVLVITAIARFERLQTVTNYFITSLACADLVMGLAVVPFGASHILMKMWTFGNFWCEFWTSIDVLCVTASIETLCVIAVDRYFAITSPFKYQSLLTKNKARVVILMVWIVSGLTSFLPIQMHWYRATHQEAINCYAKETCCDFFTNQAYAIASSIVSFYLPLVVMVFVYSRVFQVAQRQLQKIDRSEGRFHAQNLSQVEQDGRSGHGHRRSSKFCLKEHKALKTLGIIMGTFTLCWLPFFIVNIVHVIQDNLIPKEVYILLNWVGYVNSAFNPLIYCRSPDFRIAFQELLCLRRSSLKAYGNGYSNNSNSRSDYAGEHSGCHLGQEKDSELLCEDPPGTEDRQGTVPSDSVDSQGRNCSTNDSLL
Chain of Beta-2 adrenergic receptor (Mus musculus) (P18762 whole entry, looked up): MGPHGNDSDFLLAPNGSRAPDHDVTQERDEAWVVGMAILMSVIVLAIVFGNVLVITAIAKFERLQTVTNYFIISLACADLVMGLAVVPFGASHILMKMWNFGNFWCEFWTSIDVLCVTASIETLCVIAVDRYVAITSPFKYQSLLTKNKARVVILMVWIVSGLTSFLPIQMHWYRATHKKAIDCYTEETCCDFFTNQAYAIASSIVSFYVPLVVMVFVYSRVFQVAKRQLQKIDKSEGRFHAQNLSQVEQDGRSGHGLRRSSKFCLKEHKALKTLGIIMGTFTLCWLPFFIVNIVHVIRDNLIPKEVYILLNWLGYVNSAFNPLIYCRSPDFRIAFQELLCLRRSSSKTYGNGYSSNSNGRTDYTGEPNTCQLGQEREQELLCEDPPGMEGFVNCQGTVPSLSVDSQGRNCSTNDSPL
T2 sequence (P14416 whole entry): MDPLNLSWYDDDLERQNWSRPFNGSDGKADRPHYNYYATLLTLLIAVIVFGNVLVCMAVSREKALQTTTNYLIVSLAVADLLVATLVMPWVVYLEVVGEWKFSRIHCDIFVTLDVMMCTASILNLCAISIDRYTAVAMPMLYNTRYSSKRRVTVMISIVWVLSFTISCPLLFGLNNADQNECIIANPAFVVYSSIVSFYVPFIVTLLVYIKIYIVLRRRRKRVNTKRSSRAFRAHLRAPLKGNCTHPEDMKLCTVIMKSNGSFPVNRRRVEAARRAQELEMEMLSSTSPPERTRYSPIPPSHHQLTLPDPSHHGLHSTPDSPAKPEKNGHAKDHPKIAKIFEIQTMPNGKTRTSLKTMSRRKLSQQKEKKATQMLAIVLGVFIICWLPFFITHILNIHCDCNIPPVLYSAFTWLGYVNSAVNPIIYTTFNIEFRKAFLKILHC
Chain of Beta-2 adrenergic receptor (Rattus norvegicus) (P10608 whole entry, looked up): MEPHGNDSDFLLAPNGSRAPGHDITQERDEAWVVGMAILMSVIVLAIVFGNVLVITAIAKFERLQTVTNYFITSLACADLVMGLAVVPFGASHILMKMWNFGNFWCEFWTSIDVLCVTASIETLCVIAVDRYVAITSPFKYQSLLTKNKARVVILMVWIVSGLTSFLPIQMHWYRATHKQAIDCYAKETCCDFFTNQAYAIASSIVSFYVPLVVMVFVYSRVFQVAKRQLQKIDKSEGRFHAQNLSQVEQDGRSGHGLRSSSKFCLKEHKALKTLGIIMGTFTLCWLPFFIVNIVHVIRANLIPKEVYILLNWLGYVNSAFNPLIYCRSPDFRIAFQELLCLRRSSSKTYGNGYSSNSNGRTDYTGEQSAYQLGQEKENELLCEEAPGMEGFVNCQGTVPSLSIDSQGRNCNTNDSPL
Chain of Beta-2 adrenergic receptor (Cavia porcellus) (Q8K4Z4 whole entry, looked up): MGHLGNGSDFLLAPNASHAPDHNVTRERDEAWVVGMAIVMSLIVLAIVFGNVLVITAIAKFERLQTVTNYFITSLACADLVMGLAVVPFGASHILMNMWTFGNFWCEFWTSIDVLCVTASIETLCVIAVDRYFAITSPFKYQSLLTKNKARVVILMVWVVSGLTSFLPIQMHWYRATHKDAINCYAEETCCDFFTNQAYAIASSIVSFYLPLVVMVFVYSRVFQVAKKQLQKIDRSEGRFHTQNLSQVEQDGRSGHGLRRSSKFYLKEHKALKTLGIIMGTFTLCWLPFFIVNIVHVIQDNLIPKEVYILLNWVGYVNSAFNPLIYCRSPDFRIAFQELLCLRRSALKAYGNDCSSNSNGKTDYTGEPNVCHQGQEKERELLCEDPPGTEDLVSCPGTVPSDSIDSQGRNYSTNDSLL

CN(CCCN(CCNCCc1ccc(O)c2[nH]c(=O)sc12)C(=O)CCOCCc1cccc(Cl)c1)C1CC1
EC50 [1]: 7.94 nM

OCc1cc(C(O)CNCCCCCCOCCCCc2ccccc2)ccc1O (stereo unspecified)
inhibition [2]: Active

O=C(CCOCCc1cccc(Cl)c1)N(CCNCCc1ccc(O)c2[nH]c(=O)sc12)CCN1CCCCC1
EC50 [1]: 12.6 nM

CC(C)(C)NCC(O)c1ccc(O)c(CO)c1 (stereo unspecified) [ALBUTEROL]
Activity [3]: Toxic

Br.CCN(CC)CCN(CCNCCc1ccc(O)c2[nH]c(=O)sc12)C(=O)CCOCCc1cccc2ccccc12
ED80 [4]: 0.027 mg/kg
Activity [5]: Active
Activity [6]: inactive
Activity [7]: Active
Vd [8]: 23 L/kg
half-life [9]: 18 h
inhibition (INH) [10]: 58%
Vd [11]: 22 L/kg
Activity [12]: Active
Vd [13]: 17 L/kg
Activity [14]: Active
half-life [15]: 11 h
bioavailability [16]: < 2%
Activity [17]: Active
Activity [18]: Active
half-life [19]: 17 h
Activity [20]: Active
bioavailability [21]: < 2%
hepatocyte CLint [22]: 105 µL/min/1e6 cells
Activity [3]: Toxic
Activity [23]: Active
Activity [24]: inactive
Activity [25]: Active

CCc1cc2c(cc1CC)CC(NC[C@H](O)c1ccc(O)c3[nH]c(=O)ccc13)C2
pA50 [26]: 7.7

CC(C)N(C)CCCN(CCNCCc1ccc(O)c2[nH]c(=O)sc12)C(=O)CCOCCc1cccc(Cl)c1
EC50 [1]: 5.01 nM

CCN(CC)CCN(CCNCCc1ccc(O)c2[nH]c(=O)sc12)C(=O)CCOCCc1cccc(OC)c1
EC50 [1]: 7.94 nM

CN(C)CCCN(CCNCCc1ccc(O)c2[nH]c(=O)sc12)C(=O)CCOCCc1ccccc1
EC50 [1]: 15.8 nM

CN(C)CCN(CCNCCc1ccc(O)c2[nH]c(=O)sc12)C(=O)CCOCCc1ccccc1
EC50 [1]: 6.31 nM

O=c1[nH]c2c(O)ccc(CCNCCS(=O)(=O)CCCOCCc3ccccc3)c2s1 [SIBENADET]
EC50 [27]: 2 nM

NCCCN(CCNCCc1ccc(O)c2[nH]c(=O)sc12)C(=O)CCOCCc1ccccc1
EC50 [1]: 316 nM

CCN(C)CCCN(CCNCCc1ccc(O)c2[nH]c(=O)sc12)C(=O)CCOCCc1cccc(Cl)c1
EC50 [1]: 10 nM

CCN(CC)CCN(CCNCCc1ccc(O)c2[nH]c(=O)sc12)C(=O)CCOCCc1cccc(Cl)c1
EC50 [1]: 6.31 nM
